Test results reported in ChEMBL document CHEMBL1124187, “Nucleosides. 150. Synthesis and some biological properties of 5-monofluoromethyl, 5-difluoromethyl, and 5-trifluoromethyl derivatives of 2'-deoxyuridine and 2'-deoxy-2'-fluoro-beta-D-arabinofuranosyluracil” (1988).
pEC50, pIC50: −log10 of the molar value.

Tests used:
[1] = target: Thymidylate synthase (Mus musculus) (UniProt P07607); test: The compound was tested for inhibition of thymidylate synthase (TS) in L1210 cells; assay type: cell-based
Procedure, shortened: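 In situ thymidylate synthase activity in intact L1210 cells, measured as tritium released from [5-3H]UDR. Reported as ID50.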

Human alphaherpesvirus 2 = test: Effective dose required for antiherpes activity against HSV-2(G) strain; assay type: functional; conditions: read-out: ED50 (the source's name)
HL-60 [2] = test: Growth inhibition against HL-60 after 72 hours incubation period; assay type: functional; conditions: Homo sapiens, HL-60, 72 h; read-out: ID50 (the source's name)
Procedure, shortened: (§1)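 HL-60 cell growth inhibition; ID50 derived from six concentrations of each nucleoside using the median-effect equation and plot.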

HL-60 [3] = test: Growth inhibition against HL-60 after 48 hours incubation period; assay type: functional; conditions: Homo sapiens, HL-60, 48 h; read-out: ID50 (the source's name); procedure, shortened: as §1
Human alphaherpesvirus 1 = test: Effective dose required for antiherpes activity against HSV-1(F) strain; assay type: functional; conditions: read-out: ED50 (the source's name)
HL-60 [4] = test: Growth inhibition against HL-60 after 24 hours incubation period; assay type: functional; conditions: Homo sapiens, HL-60, 24 h; read-out: ID50 (the source's name); procedure, shortened: as §1
HL-60 [5] = test: The compound was tested for [3H]TdR incorporation into DNA in HL-60 cells; assay type: functional; conditions: Homo sapiens, HL-60, 30 min; read-out: ID50 (the source's name)
Procedure, shortened: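 HL-60 cells labelled with [methyl-3H]TDR (1 µCi, 0.02 µM) for 30 min, then label incorporated into DNA measured. ID50 derived from six nucleoside concentrations using the median-effect equation and plot.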

Homo sapiens = species: Homo sapiens; test: Growth inhibition against HL-60 after 24 hr incubation period; assay type: functional; procedure, shortened: as §1

Sequence of Thymidylate synthase (Mus musculus) (P07607 whole entry, looked up): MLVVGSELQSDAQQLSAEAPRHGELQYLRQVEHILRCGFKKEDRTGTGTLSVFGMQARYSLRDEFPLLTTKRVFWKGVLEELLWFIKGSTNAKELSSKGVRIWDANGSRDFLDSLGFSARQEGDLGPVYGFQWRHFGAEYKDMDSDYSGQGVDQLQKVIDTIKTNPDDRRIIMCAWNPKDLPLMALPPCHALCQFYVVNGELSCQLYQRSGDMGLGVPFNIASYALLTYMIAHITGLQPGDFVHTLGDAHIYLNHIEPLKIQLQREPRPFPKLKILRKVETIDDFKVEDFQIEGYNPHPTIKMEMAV

| Compound | ID50 [1] [µM] | pEC50 (Human alphaherpesvirus 2) | pIC50 (HL-60 [2]) | pIC50 (HL-60 [3]) | pEC50 (Human alphaherpesvirus 1) | pIC50 (HL-60 [4]) | pIC50 (HL-60 [5]) | ID50 (Homo sapiens) [µM] |
| --- | --- | --- | --- | --- | --- | --- | --- | --- |
| O=Cc1cn([C@@H]2O[C@H](CO)[C@@H](O)[C@@H]2F)c(=O)[nH]c1=O | > 1000 | – | – | – | – | – | – | – |
| O=c1[nH]c(=O)n([C@H]2C[C@H](O)[C@@H](CO)O2)cc1CO | > 1000 | – | – | – | – | – | – | – |
| CC(=O)OC[C@H]1O[C@@H](n2cc(CF)c(=O)[nH]c2=O)[C@@H](F)[C@@H]1OC(C)=O | – | 5.28 | 3.51 | 3.30 | 5.61 | 3.07 | – | – |
| Cc1cn([C@@H]2O[C@H](CO)[C@@H](O)[C@@H]2F)c(=O)[nH]c1=O [5-METHYL-2'-FLUOROARAURACIL] | > 1000 | 7.15 | 4.60 | 4.29 | 7.15 | 3.87 | 4.70 | – |
| CC(=O)OC[C@H]1O[C@@H](n2cc(CF)c(=O)[nH]c2=O)C[C@@H]1OC(C)=O | – | < 4.00 | 3.49 | 3.01 | < 4.00 | 2.46 | – | – |
| CC(=O)OC[C@H]1O[C@@H](n2cc(C(F)F)c(=O)[nH]c2=O)[C@@H](F)[C@@H]1OC(C)=O | – | 5.67 | 4.40 | 4.08 | 6.15 | – | – | 257 |
| CC(=O)OC[C@H]1O[C@@H](n2cc(C(F)F)c(=O)[nH]c2=O)C[C@@H]1OC(C)=O | – | 4.60 | 4.85 | 4.85 | 4.77 | 4.08 | – | – |
| O=c1[nH]c(=O)n([C@@H]2O[C@H](CO)[C@@H](O)[C@@H]2F)cc1C(F)(F)F | 14 | 5.77 | 4.77 | 4.54 | 6.08 | 3.52 | < 3.00 | – |
| O=c1[nH]c(=O)n([C@@H]2O[C@H](CO)[C@@H](O)[C@@H]2F)cc1CO | > 1000 | 5.26 | 2.72 | 2.94 | 5.70 | < 2.30 | – | – |
| CC(=O)OC[C@H]1O[C@@H](n2cc(C(F)(F)F)c(=O)[nH]c2=O)[C@@H](F)[C@@H]1OC(C)=O | – | 5.89 | 4.19 | 4.21 | 5.89 | 4.27 | – | – |
| O=c1[nH]c(=O)n([C@H]2C[C@H](O)[C@@H](CO)O2)cc1CF | 11 | < 4.00 | < 3.00 | < 3.00 | < 4.00 | 3.75 | 4.73 | – |
| CC(=O)OC[C@H]1O[C@@H](n2cc(C)c(=O)[nH]c2=O)[C@@H](F)[C@@H]1OC(C)=O | – | 5.91 | 3.92 | 3.68 | 6.36 | < 3.00 | – | – |
| O=c1[nH]c(=O)n([C@@H]2O[C@H](CO)[C@@H](O)[C@@H]2F)cc1C(F)F | 56 | 5.98 | 5.18 | 4.92 | 6.47 | 4.01 | < 3.00 | – |
| CC(=O)OC[C@H]1O[C@@H](n2cc(C(F)(F)F)c(=O)[nH]c2=O)C[C@@H]1OC(C)=O | – | 4.79 | 5.07 | 4.72 | 5.33 | 3.30 | – | – |
| O=c1[nH]c(=O)n([C@H]2C[C@H](O)[C@@H](CO)O2)cc1C(F)(F)F [TRIFLURIDINE] | 0.035 | 5.73 | 6.85 | 5.77 | 6.11 | 5.82 | 4.85 | – |
| O=c1[nH]c(=O)n([C@H]2C[C@H](O)[C@@H](CO)O2)cc1C(F)F | 0.063 | 5.93 | 6.92 | 5.90 | 6.10 | 5.40 | 5.29 | – |
| Cc1cn([C@H]2C[C@H](O)[C@@H](CO)O2)c(=O)[nH]c1=O [DOXRIBTIMINE] | 75 | < 3.00 | 3.47 | 3.34 | < 3.00 | 3.05 | 6.21 | – |
| O=c1[nH]c(=O)n([C@@H]2O[C@H](CO)[C@@H](O)[C@@H]2F)cc1CF | > 1000 | 6.10 | 3.92 | 3.69 | 6.17 | 3.00 | 3.72 | – |
